Blank lines part the entries; values can stand above or below the compound they belong to.
Assays:
[1] = organism: Cavia porcellus; assay: Calcium channel agonist activity in guinea pig ileum longitudinal smooth muscle (GPILSM) at 10e-7 M; assay type: functional, organism-based
[2] = organism: Cavia porcellus; assay: Calcium channel agonist activity in guinea pig left atrium (GPLA) at 10e-7 M; assay type: functional; settings: Cardiac atrium
How it was run: (§1)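 Isolated guinea pig left atrium: positive inotropic response was taken as the percentage increase in contractile force over the tissue's basal force measured without test compound.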

[3] = organism: Cavia porcellus; assay: Calcium channel agonist activity in guinea pig left atrium (GPLA) at 10e-8 M; settings: Cardiac atrium
[4] = organism: Cavia porcellus; assay: Calcium channel antagonist activity in guinea pig ileum longitudinal smooth muscle (GPILSM) at 10e-7 M; assay type: functional, organism-based
[5] = organism: Cavia porcellus; assay: Calcium channel agonist activity in guinea pig left atrium (GPLA) at 10e-9 M; settings: Cardiac atrium
[6] = organism: Cavia porcellus; assay: Calcium channel agonist activity in guinea pig ileum longitudinal smooth muscle (GPILSM) at 10e-6 M; assay type: functional, organism-based
[7] = organism: Cavia porcellus; assay: Calcium channel antagonist activity in guinea pig ileum longitudinal smooth muscle (GPILSM) at 10e-6 M; assay type: functional, organism-based
[8] = organism: Cavia porcellus; assay: Calcium channel agonist activity in guinea pig left atrium (GPLA) at 10e-6 M; assay type: functional; settings: Cardiac atrium; how it was run: as §1
[9] = organism: Cavia porcellus; assay: Calcium channel agonist activity in guinea pig left atrium (GPLA) at 10e-8 M; assay type: functional; settings: Cardiac atrium; how it was run: as §1
[10] = organism: Cavia porcellus; assay: Calcium channel agonist activity in guinea pig left atrium (GPLA) at 10e-5 M; assay type: functional; settings: Cardiac atrium; how it was run: as §1
[11] = organism: Cavia porcellus; assay: Calcium channel agonist activity in guinea pig ileum longitudinal smooth muscle (GPILSM) at 10e-5 M; assay type: functional, organism-based

EC50 [1]: 0.23 µM
EC50 [2]: 0.77 µM
Compound: COC(=O)C1=C(C)NC(C)=C([N+](=O)[O-])C1c1ccccc1C(F)(F)F (centres undefined)

EC50 [3]: 0.0458 µM
IC50 [4]: 0.207 µM
EC50 [5]: 0.00446 µM
EC50 [6]: 5.27 µM
Compound: CC1=NC(C)=C([N+](=O)[O-])C(c2ccccn2)/C1=C(\O)OC(C)C (centres undefined)

IC50 [7]: 4.87 µM
EC50 [8]: 9.67 µM
EC50 [9]: 0.0458 µM
EC50 [6]: 5.27 µM
Compound: CC1=NC(C)=C([N+](=O)[O-])C(c2ccccn2)/C1=C(\O)OC(C)C (racemic)

EC50 [10]: 28.5 µM
EC50 [11]: 48 µM
Compound: CC1=NC(C)=C([N+](=O)[O-])C(c2cccnc2)/C1=C(\O)OC(C)C (racemic)

EC50 [8]: 8.05 µM
EC50 [11]: 35 µM
Compound: CC1=NC(C)=C([N+](=O)[O-])C(c2ccncc2)/C1=C(\O)OC(C)C (racemic)
